Test results taken from ChEMBL document CHEMBL4680079, “Discovery of a Quinoline-4-carboxamide Derivative with a Novel Mechanism of Action, Multistage Antimalarial Activity, and Potent in Vivo Efficacy” (J Med Chem, 2016).
pEC50, pIC50: −log10 of the molar value. ≈ marks a conversion by molar mass, not a printed value. Calls of active or inactive are those of the source. The rule behind the calls is not given here.

What was measured:
Plasmodium falciparum [1] = test: Antiplasmodial activity against drug resistant Plasmodium falciparum W2 by [3H]hypoxanthine incorporation assay; assay type: functional, organism-based
Procedure, shortened: (§1)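 Strains (K1, W2, 7G8, TM90C2A, D6, V1/S resistant; NF54 sensitive) cultured by the Trager and Jensen method; EC50 determined in vitro from [3H]hypoxanthine incorporation.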

Plasmodium falciparum [2] = test: Antiplasmodial activity against drug resistant Plasmodium falciparum K1 by [3H]hypoxanthine incorporation assay; assay type: functional, organism-based; procedure, shortened: as §1
Plasmodium falciparum [3] = test: Antiplasmodial activity against drug resistant Plasmodium falciparum […] [3H]hypoxanthine incorporation assay; assay type: functional, organism-based; procedure, shortened: as §1
Plasmodium yoelii = test: Antiplasmodial activity against Plasmodium yoelli liver stage forms; assay type: functional, organism-based
Plasmodium falciparum [4] = test: Antiplasmodial activity against chloroquine-sensitive Plasmodium falciparum 3D7 infected in human red blood cells assessed as growth inhibition by SYBR Green fluorescence assay; assay type: functional, organism-based, RBC; details: 3D7, Erythrocyte
Procedure, shortened: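 P. falciparum 3D7 grown in 5% human red cells in RPMI 1640 (pH 7.3) with 0.5% Albumax II, hypoxanthine and gentamicin at 37°C under 1% O₂/3% CO₂. Growth measured by SYBR green fluorescence (ex 485/em 528 nm), with mefloquine as assay control. EC50 calculated.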

[5] = Intrinsic clearance in CD1 mouse liver microsomes at 0.5 uM in presence of NADPH incubated upto 30 mins by UPLC-MS/MS analysis; assay type: ADME, Microsome; details: 0.5 h
Procedure, shortened: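 Compound at 0.5 μM incubated with female CD1 mouse, male Sprague-Dawley rat or pooled human liver microsomes (0.5 mg/mL, 50 mM potassium phosphate, pH 7.4). Reaction started with excess NADPH. Samples taken at 0-30 min, quenched in acetonitrile, analysed by UPLC-MS/MS. Verapamil used as control, single time course.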

[6] = Kinetic aqueous solubility of the compound by laser nephelometry; assay type: physicochemical; details: read-out: Kinetic_solubility
Procedure, shortened: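 Kinetic solubility measured by laser nephelometry. DMSO serial dilutions diluted into water to give final 100–5 μg/mL at 1.0% DMSO. Read immediately, in triplicate aliquots.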

[7] = Permeability of the compound at 10 uM incubated for 5 hrs by UPLC-MS/MS analysis based PAMPA method; assay type: ADME; details: read-out: permeability
Procedure, shortened: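 PAMPA run on a lipid-oil-lipid tri-layer filter at pH 7.4. Compound at 10 μM in PBS (DMSO ≤5%) in donor wells, PBS in acceptor wells, kept 5 h at room temperature. Both compartments quantified by UPLC-MS/MS. Data accepted only when recovery exceeded 70%.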

[8] = molecular target: Voltage-gated inwardly rectifying potassium channel KCNH2 (Homo sapiens, UniProt Q12809); test: Inhibition of human ERG by IonWorks patch-clamp electrophysiology method
Procedure, shortened: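 hERG K⁺ channel inhibition measured by IonWorks patch-clamp electrophysiology. Eight-point concentration-response curves made from 3-fold serial dilutions down from the maximum final assay concentration. Each curve generated on 2 occasions.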

[9] = Oral bioavailability in NMRI mouse at 10 mg/kg administered via gavage by UPLC-MS/MS analysis; assay type: ADME, organism-based; details: in vivo
Procedure, shortened: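 Female NMRI mice (n=3) dosed by oral gavage as a solution at 10 mg free base/kg (10 mL/kg; vehicle 5 or 10% DMSO, 40% PEG400). Blood levels measured by UPLC-MS/MS. Parameters derived from the blood concentration-time curve.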

Plasmodium berghei [10] = test: Antiplasmodial activity against Plasmodium berghei ANKA infected in NMRI mouse assessed as reduction in parasitemia at 30 mg/kg, po QD for 4 days; assay type: functional; design: scale not given: the % may be the effect or the level left; details: time 4 day
Procedure, shortened: (§2)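 Female NMRI mice (n=3 per group, randomized, not blinded) infected with GFP-transfected P. berghei ANKA. Oral dosing once daily for 4 days in 10% DMSO/40% PEG400/50% water or HPMC suspension vehicle. Parasitaemia measured by flow cytometry on blood collected 96 h after infection. Mice watched for toxicity over 4 h post-dose each day.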

Plasmodium berghei [11] = test: Antiplasmodial activity against Plasmodium berghei ANKA infected in NMRI mouse assessed as survival days at 30 mg/kg, po QD for 4 days; assay type: functional; details: time 4 day
Plasmodium berghei [12] = test: Antiplasmodial activity against Plasmodium berghei ANKA infected in NMRI mouse assessed as cure rate at 30 mg/kg, po QD for 4 days; assay type: functional, organism-based; details: time 4.0 day; procedure, shortened: as §2
Plasmodium berghei [13] = test: Antiplasmodial activity against Plasmodium berghei ANKA infected in NMRI mouse assessed as reduction in parasitemia at 10 mg/kg, po QD for 4 days; assay type: functional; design: scale not given: the % may be the effect or the level left; details: time 4 day; procedure, shortened: as §2
Plasmodium berghei [14] = test: Antiplasmodial activity against Plasmodium berghei ANKA infected in NMRI mouse assessed as survival days at 10 mg/kg, po QD for 4 days; assay type: functional; details: time 4 day
Plasmodium berghei [15] = test: Antiplasmodial activity against Plasmodium berghei ANKA infected in NMRI mouse assessed as cure rate at 10 mg/kg, po QD for 4 days; assay type: functional, organism-based; details: time 4.0 day; procedure, shortened: as §2
Plasmodium berghei [16] = test: Antiplasmodial activity against Plasmodium berghei infected in NMRI mouse assessed as reduction in parasitemia at 3 mg/kg, po QD for 4 days; assay type: functional; design: scale not given: the % may be the effect or the level left; details: time 4 day; procedure, shortened: as §2
Plasmodium berghei [17] = test: Antiplasmodial activity against Plasmodium berghei ANKA infected in NMRI mouse assessed as survival days at 3 mg/kg, po QD for 4 days; assay type: functional; details: time 4 day
Plasmodium berghei [18] = test: Antiplasmodial activity against Plasmodium berghei ANKA infected in NMRI mouse assessed as survival days at 1 mg/kg, po QD for 4 days; assay type: functional; details: time 4 day
[19] = Clearance in Sprague-Dawley rat blood at 1 mg/kg, iv administered as bolus dose by UPLC-MS/MS analysis; assay type: ADME, organism-based
Procedure, shortened: (§3)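 Male Sprague Dawley rats (n=3/route) received an iv bolus solution at 1 mg free base/kg (5 mL/kg; 5% DMSO in saline). Blood sampled from 5 min to 30 or 48 h post-dose, mixed with two volumes water, frozen, then analysed by UPLC-MS/MS. Parameters derived from the blood concentration-time curve.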

[20] = Volume of distribution at steady state in Sprague-Dawley rat at 1 mg/kg, iv administered as bolus dose by UPLC-MS/MS analysis; assay type: ADME, organism-based; details: in vivo, 1 mg/kg; procedure, shortened: as §3
[21] = Oral bioavailability in Sprague-Dawley rat at 3 mg/kg administered via gavage by UPLC-MS/MS analysis; assay type: ADME, organism-based; details: in vivo
Procedure, shortened: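 Oral gavage solution, 3 mg free base/kg (10 mL/kg; 0.5% w/v HPMC, 0.4% v/v Tween 80, 0.5% v/v benzyl alcohol), given to male Sprague Dawley rats (n=3). Blood taken at 5, 15, 30 min and 1, 2, 4, 6, 8, 24, 30 h, mixed with two volumes water, analysed by UPLC-MS/MS.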

Plasmodium berghei [22] = test: Antiplasmodial activity against GFP-transfected Plasmodium berghei ANKA infected in NMRI mouse assessed as reduction in parasitemia by measuring effective dose administered once daily oral dose for 4 days; assay type: functional; details: 96 h, time 4 day; procedure, shortened: as §2
Plasmodium falciparum [23] = test: Antiplasmodial activity against drug resistant Plasmodium falciparum 7G8 by [3H]hypoxanthine incorporation assay; assay type: functional, organism-based; procedure, shortened: as §1
[24] = Blood clearance in NMRI mouse at 1 mg/kg, iv administered as bolus dose by UPLC-MS/MS analysis; assay type: ADME, organism-based
[25] = Cmax in NMRI mouse at 3 mg/kg, po administered as gavage by UPLC-MS/MS analysis; assay type: ADME, organism-based; design: route oral, dose 3 mg/kg; details: in vivo

Voltage-gated inwardly rectifying potassium channel KCNH2, sequence (Q12809 whole entry): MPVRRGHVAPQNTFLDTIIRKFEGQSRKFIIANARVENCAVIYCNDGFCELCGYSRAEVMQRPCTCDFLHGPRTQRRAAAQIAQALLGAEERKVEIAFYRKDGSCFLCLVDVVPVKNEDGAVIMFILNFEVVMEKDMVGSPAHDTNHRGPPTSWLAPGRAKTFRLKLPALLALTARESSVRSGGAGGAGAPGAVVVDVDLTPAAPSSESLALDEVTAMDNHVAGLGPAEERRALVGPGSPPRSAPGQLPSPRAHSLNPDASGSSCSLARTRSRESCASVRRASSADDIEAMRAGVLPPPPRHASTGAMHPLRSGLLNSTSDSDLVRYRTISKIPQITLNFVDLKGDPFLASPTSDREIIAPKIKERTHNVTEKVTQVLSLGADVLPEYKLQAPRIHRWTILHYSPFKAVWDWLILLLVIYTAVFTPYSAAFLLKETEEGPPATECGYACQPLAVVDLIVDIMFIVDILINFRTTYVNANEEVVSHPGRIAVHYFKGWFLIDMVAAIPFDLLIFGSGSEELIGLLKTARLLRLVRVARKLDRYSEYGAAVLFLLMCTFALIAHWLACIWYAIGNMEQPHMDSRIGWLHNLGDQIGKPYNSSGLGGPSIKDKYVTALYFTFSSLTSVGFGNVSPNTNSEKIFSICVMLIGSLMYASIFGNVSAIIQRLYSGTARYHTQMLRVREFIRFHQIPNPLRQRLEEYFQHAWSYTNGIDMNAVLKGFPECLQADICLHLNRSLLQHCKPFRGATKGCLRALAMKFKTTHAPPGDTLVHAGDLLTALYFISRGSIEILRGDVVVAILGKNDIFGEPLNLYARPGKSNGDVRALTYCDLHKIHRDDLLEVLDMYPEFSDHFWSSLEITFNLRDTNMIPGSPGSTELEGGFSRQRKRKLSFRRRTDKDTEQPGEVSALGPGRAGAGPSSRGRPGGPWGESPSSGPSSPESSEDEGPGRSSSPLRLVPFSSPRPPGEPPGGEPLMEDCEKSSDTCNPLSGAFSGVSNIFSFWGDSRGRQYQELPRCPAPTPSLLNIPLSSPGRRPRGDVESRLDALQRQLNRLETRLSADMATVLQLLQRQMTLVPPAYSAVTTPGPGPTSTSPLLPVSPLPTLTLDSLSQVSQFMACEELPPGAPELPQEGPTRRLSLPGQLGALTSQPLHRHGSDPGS

Q: With O=C(NCCN1CCCC1)c1cc(-c2ccc(CN3CCOCC3)cc2)nc2ccc(F)cc12 [CABAMIQUINE] as the compound, how does the pEC50 (Plasmodium falciparum [1]) read?
A: The pEC50 was 9.40.

Q: And the pEC50 (Plasmodium falciparum [2])?
A: The pEC50 was 9.40.

Q: And the pEC50 (Plasmodium falciparum [3])?
A: Its pEC50 is 9.52.

Q: And the pEC50 (Plasmodium yoelii)?
A: The pEC50 was 9.00.

Q: And the pEC50 (Plasmodium falciparum [4])?
A: Its pEC50 is 9.00.

Q: And the CLH [5]?
A: Its CLH is under 0.5 mL/min/g.

Q: And the solubility kinetic [6]?
A: The solubility kinetic was 216 µM (≈ 99.9 µg/mL).

Q: What about the Papp at 5 h, 10 µM [7] of the same compound?
A: Its Papp at 5 h, 10 µM is 7.3 ×10⁻⁶ cm/s.

Q: And the pIC50 [8]?
A: The pIC50 was 4.80.

Q: What about the bioavailability [9] of the same compound?
A: Its bioavailability is 74%.

Q: And the Activity (Plasmodium berghei [10])?
A: The Activity was 99.9%.

Q: And the Survival (Plasmodium berghei [11])?
A: The Survival was over 30 days.

Q: And the Activity (Plasmodium berghei [12])?
A: Its Activity is “Active”.

Q: What about the Activity (Plasmodium berghei [13]) of the same compound?
A: Its Activity is 99.9%.

Q: And the Survival (Plasmodium berghei [14])?
A: The Survival was over 30 days.

Q: And the Activity (Plasmodium berghei [15])?
A: Its Activity is “Active”.

Q: And the Activity (Plasmodium berghei [16])?
A: Its Activity is 99.9%.

Q: And the Survival (Plasmodium berghei [17])?
A: Its Survival is 25 days.

Q: What about the Survival (Plasmodium berghei [18]) of the same compound?
A: Its Survival is 14 days.

Q: And the clearance [19]?
A: Its clearance is 18 mL/min/kg.

Q: What about the Vdss [20] of the same compound?
A: The Vdss was 15 L/kg.

Q: And the bioavailability [21]?
A: Its bioavailability is 84%.

Q: What about the ED90 (Plasmodium berghei [22]) of the same compound?
A: The ED90 was 0.1 mg/kg.

Q: What about the pEC50 (Plasmodium falciparum [23]) of the same compound?
A: Its pEC50 is 9.40.

Q: And the clearance [24]?
A: The clearance was 12 mL/min/kg.

Q: And the Cmax [25]?
A: The Cmax was 90 ng/mL.
